Experimental data: ChEMBL document CHEMBL1122609, “N-allyl analogues of phencyclidine: chemical synthesis and pharmacological properties” (J Med Chem, 1984)

Tests used:
Mus musculus [1] = organism: Mus musculus; assay: Acute toxicity relative to PCP was reported.; assay type: organism-based; conditions: in vivo
Mus musculus [2] = assay: Percent failing the test was reported at dose 13.2 umol/kg (experiment 1); assay type: functional
Mus musculus [3] = assay: Percent failing the test was reported at dose 9.60 umol/kg (experiment 2); assay type: functional
Mus musculus [4] = organism: Mus musculus; assay: Effective dose for the degree of motor incoordination in untrained mice; assay type: functional
How it was run: (§1)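 Male HAP ICR Swiss mice, 25-30 g, pre-screened for passing. Dosing ip in 0.9% NaCl as a solution or fine suspension, 0.01 mL/g, 4-6 doses, six mice per dose, repeated on 2-4 more days. Platform rotated 180° at 5-120 min. Falling, or failing to climb within 60 s, scored.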

Mus musculus [5] = organism: Mus musculus; assay: Relative potency was determined using mouse platform test of Coughenour et al.; assay type: functional; how it was run: as §1
Mus musculus [6] = assay: Lethal dose (LD50) determined by the Litchfield and Wilcoxon method was reported; assay type: functional
How it was run: (§2)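 Male HAP ICR Swiss mice, 25-35 g, in groups of six, given ip doses. Deaths counted at 24 h after injection. LD50 estimated by Litchfield–Wilcoxon probit analysis, as for ED50.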

[7] = molecular target: Muscarinic acetylcholine receptor; assay: Dissociation constant towards Muscarinic acetylcholine receptor was determined by using [3H]4NMPB as radioligand; assay type: protein assay
How it was run: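 Competition binding with [3H]-4NMPB in the S1 supernatant of mouse-brain homogenate, with and without test compound at various concentrations. Nonspecific binding determined and subtracted. KD calculated from the difference in binding.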

[8] = Ratio of failed to the tested was reported at dose 12.4 umol/kg (experiment 1); out of 12; assay type: functional
[9] = Ratio of half life (protection) to the control was reported at a concentration 0 M; assay type: ADME
How it was run: (§3)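 Horse-serum BChE (3 units/mg), Ellman method: 0.025 unit with acetylthiocholine 1.87 × 10^-3 M in 0.1 M phosphate buffer pH 7.4 at 25 °C, absorbance at 412 nm followed over time. Enzyme preincubated 3 min with test compound. DFP 2.5 × 10^-8 M then added. Aliquots assayed for residual activity at various times. Pseudo-first-order constant used to obtain k2 = ln(A0/At)/([I]t).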

[10] = Ratio of half life (protection) to the control was reported at a concentration 4*10e-6 M; assay type: ADME; how it was run: as §3
[11] = Ratio of half life (protection) to the control was reported at a concentration 4*10e-7 M; assay type: ADME; how it was run: as §3
[12] = Ratio of half life (protection) to the control was reported at a concentration 8*10e-6 M; assay type: ADME; how it was run: as §3
[13] = Ratio of failed to the tested was reported at dose 15.2 umol/kg (experiment 2); out of 12; assay type: functional
Mus musculus [14] = organism: Mus musculus; assay: Compound was evaluated for acute toxicity relative to compound PCP; assay type: organism-based; conditions: in vivo
Mus musculus [15] = assay: Compound was evaluated for lethal dose (LD50) by the Litchfield and Wilcoxon method; assay type: functional; how it was run: as §2
[16] = Ratio of failed to the tested was reported at dose 13.2 umol/kg (experiment 1); out of 6; assay type: functional
How it was run: (§4)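 Male HAP ICR Swiss mice (20-30 g) pre-screened on the mouse platform test. PCP was given ip in 0.9% NaCl (0.01 mL/g). The platform was rotated 180° within 10 s, and mice were scored over 60 s for falling off, failing to reach the top, or reaching the top. Testing was at 5-120 min post-injection. The read-out was the number failing out of the number tested.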

[17] = Ratio of failed to the tested was reported at dose 9.60 umol/kg (experiment 2); out of 24; assay type: functional; how it was run: as §4
Mus musculus [18] = organism: Mus musculus; assay: Compound was evaluated for acute toxicity relative to PCP; assay type: organism-based; conditions: in vivo
Mus musculus [19] = assay: Percent failing the test was reported at dose 9.60 umol/kg (experiment 1); assay type: functional
[20] = Ratio of failed to the tested was reported at dose 9.60 umol/kg (experiment 2); out of 6; assay type: functional
[21] = Ratio of half life (protection) to the control was reported at a concentration 2*10e-6M; assay type: ADME
How it was run: (§5)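 Horse serum BChE (0.5 unit/mL) was incubated 3 min with the compound, then DFP was added at 2.5 × 10^-8 M, 25 °C. Residual activity was measured in aliquots over time by the Ellman method: acetylthiocholine 1.87 × 10^-3 M, 0.1 M phosphate pH 7.4, absorbance at 412 nm. Inactivation was fitted as pseudo-first-order.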

[22] = Ratio of half life (protection) to the control was reported at a concentration 3*10e-6 M; assay type: ADME; how it was run: as §5
[23] = Ratio of failed to the tested was reported at dose 26.0 umol/kg (experiment 1); out of 6; assay type: functional
How it was run: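 Male HAP ICR Swiss mice (20-30 g), six per group, pre-screened on the platform test. An N-allyl analogue in 0.9% NaCl was given ip, and PCP ip followed 5 min later. The platform was rotated 180° within 10 s, and mice were scored over 60 s for falling off or reaching the top. Testing was at 5-120 min post-injection. The read-out was the number failing out of the number tested.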

[24] = Ratio of failed to the tested was reported at dose 29.0 umol/kg (experiment 2); out of 6; assay type: functional
[25] = Ratio of half life (protection) to the control was reported at a concentration 9*10e-7 M; assay type: ADME; how it was run: as §3
[26] = Ratio of failed to the tested was reported at dose 16.0 umol/kg (experiment 1); out of 6; assay type: functional
[27] = Ratio of failed to the tested was reported at dose 19.0 umol/kg (experiment 2); out of 6; assay type: functional
[28] = Ratio of half life (protection) to the control was reported at a concentration 4*10e-5 M; assay type: ADME; how it was run: as §3

C=CCN(CC)C1(c2ccccc2)CCCCC1
Acute toxicity (Mus musculus [1]): 0.59 | Activity (Mus musculus [2]): 83% | Activity (Mus musculus [3]): 83% | ED50 (Mus musculus [4]): 22.6 µmol/kg | Relative potency (Mus musculus [5]): 0.42 | LD50 (Mus musculus [6]): 441 µmol/kg | Kd [7]: 14 µM | Ratio [8]: 10 | Ratio [9]: 1 | Ratio [10]: 5.11 | Ratio [11]: 1.33 | Ratio [12]: 1.71 | Ratio [13]: 10

c1ccc(C2(N3CCCCC3)CCCCC2)cc1 [PHENCYCLIDINE]
Acute toxicity (Mus musculus [14]): 1 | Activity (Mus musculus [2]): 33.3% | Activity (Mus musculus [3]): 45.8% | ED50 (Mus musculus [4]): 9.6 µmol/kg | LD50 (Mus musculus [15]): 258 µmol/kg | Relative potency (Mus musculus [5]): 1 | Kd [7]: 9.1 µM | Ratio [16]: 2 | Ratio [17]: 11 | Ratio [9]: 1 | Ratio [10]: 4.48 | Ratio [11]: 1.26 | Ratio [12]: 1.73

C=CCNC1(c2ccccc2)CCCCC1
Acute toxicity (Mus musculus [18]): 0.75 | Activity (Mus musculus [2]): 100% | Activity (Mus musculus [19]): 83% | ED50 (Mus musculus [4]): 20.4 µmol/kg | Relative potency (Mus musculus [5]): 0.55 | LD50 (Mus musculus [6]): 344 µmol/kg | Kd [7]: 70 µM | Ratio [16]: 6 | Ratio [20]: 5 | Ratio [9]: 1 | Ratio [21]: 1.22 | Ratio [22]: 1.71 | Ratio [10]: 2.61 | Ratio [12]: 2.35

C=CCN(CC=C)C1(c2ccccc2)CCCCC1
Activity (Mus musculus [2]): 100% | Activity (Mus musculus [3]): 100% | ED50 (Mus musculus [4]): 35.6 µmol/kg | Relative potency (Mus musculus [5]): 0.27 | Kd [7]: 25 µM | Ratio [23]: 6 | Ratio [24]: 6 | Ratio [9]: 1 | Ratio [10]: 5.89 | Ratio [11]: 1.18 | Ratio [25]: 2.12

CCNC1(c2ccccc2)CCCCC1 [ETICYCLIDINE]
Ratio [9]: 1 | Ratio [10]: 2.6 | Ratio [11]: 0.95 | Ratio [12]: 2.52

C=CCN(C)C1(c2ccccc2)CCCCC1
Acute toxicity (Mus musculus [1]): 0.5 | Activity (Mus musculus [2]): 100% | Activity (Mus musculus [3]): 100% | ED50 (Mus musculus [4]): 27.2 µmol/kg | Relative potency (Mus musculus [5]): 0.41 | LD50 (Mus musculus [6]): 516 µmol/kg | Kd [7]: 15 µM | Ratio [26]: 6 | Ratio [27]: 6 | Ratio [9]: 1 | Ratio [28]: 7.76 | Ratio [10]: 2.15 | Ratio [12]: 2.21
